Published values from different studies.
Lines come from different studies, so protocols differ. In brackets after ≈: the same amount, converted by molar mass.

| SMILES | target or system | assay | system | setting | endpoint | result |
| --- | --- | --- | --- | --- | --- | --- |
| N=C(CC(O)c1cc2c(F)cc(F)cc2c2cc(C(F)(F)F)ccc12)Nc1ccc(F)c(F)c1 (stereo not shown) | Plasmodium knowlesi | parasite growth, SYBR Green | – | – | IC50 | 2.4 nM |
| CC[C@H](C)C[C@H](C)CCCCCCCCC(=O)N[C@H]1C[C@@H](O)[C@@H](NCCN)NC(=O)[C@@H]2[C@@H](O)CCN2C(=O)[C@H]([C@H](O)CCN)NC(=O)[C@H]([C@H](O)[C@@H](O)c2ccc(O)cc2)NC(=O)[C@@H]2C[C@@H](O)CN2C(=O)[C@H]([C@@H](C)O)NC1=O | Pichia kudriavzevii | microbial killing, broth dilution | ATCC14243 | 48 h | MFC | 4 µg/mL (≈ 3.66 µM) |
| CC(=O)NC[C@H]1CN(c2ccc(N3CCOCC3)c(F)c2)C(=O)O1 | Enterococcus | microbial growth, broth dilution | VRE | – | MIC | 2 µg/mL (≈ 5.93 µM) |
| COC(=O)OCOc1c2n(ccc1=O)N([C@@H]1c3ccccc3SCc3c1ccc(F)c3F)[C@@H]1COCCN1C2=O | Influenza A virus | viral replication, inhibitor | H1N1 PR/8 | – | EC50 | 7.57 nM |
| N=C(CC(O)c1cc2c(F)cc(F)cc2c2cc(C(F)(F)F)ccc12)Nc1cccc(F)c1 (stereo not shown) | Plasmodium knowlesi | parasite growth, SYBR Green | – | – | IC50 | 6.4 nM |
| Sc1ncnc2nc[nH]c12 | Influenza A virus | viral replication, inhibitor, ELISA | MDCK, H1N1 | 24 h | IC50 | 11400 nM |
| NC(=O)c1nc(F)c[nH]c1=O | Influenza A virus | viral replication, inhibitor | MDCK, H1N1 WSN | – | EC50 | 1570 nM |
| Nc1ccn([C@@H]2O[C@H](CO)[C@@H](O)C2(F)F)c(=O)n1 | Influenza A virus | viral replication, inhibitor, ELISA | MDCK, H1N1 | 24 h | IC50 | 640 nM |
| N.N.[Cl][Pt][Cl] | SU-DHL-8 | cell growth or viability, ATP luminescence | – | 72 h | IC50 | 940 nM |
| O=c1[nH]cc(F)c(=O)[nH]1 | Influenza A virus | viral replication, inhibitor, ELISA | MDCK, H1N1 | 24 h | IC50 | 50400 nM |
| CC1=CC(=O)c2c(O)cccc2C1=O | HuCC-A1 | cell growth or viability, MTT | – | – | IC50 | 10800 nM |
| CC(C)C(=O)OC[C@H]1O[C@@H](n2ccc(NO)nc2=O)[C@H](O)[C@@H]1O | Influenza A virus | viral replication, inhibitor, ELISA | MDCK, H1N1 | 24 h | IC50 | 28300 nM |
| O=c1c2ccccc2[se]n1-c1ccccc1 | Enterovirus A | viral replication | Vero, EV71 | 48 h | IC50 | 7100 nM |
